Compound activity (PubChem BioAssay)
TDP2 inh: blocks human TDP2 phosphodiesterase activity | O95551 | recombinant TDP2, T5PNP hydrolysis, p-nitrophenol absorbance 415 nm | inhibition, % at 12.8 µM | 370,000 tested, 0.34% active | AID 720702;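 active means inhibition above the mean of all tested compounds plus 3 SD, set per campaign, cut at about 25% in these data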;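 further: 0% = DMSO with enzyme and 100% = buffer with substrate but no TDP2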
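Test system: Human TDP2 enzyme | Reagent: 5 mM T5PNP | Compound dosing: 12.8 µM single point, 1% DMSO | Incubation: Enzyme reaction with compound for 2 h at 37 °C | Technique: p-Nitrophenol epi absorbance | Read-out: % inhibition relative to enzyme-containing and enzyme-free wells | Benchmarks: High control without enzyme, low control DMSO plus TDP2 | Replicates: Singlicate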
LEDGF integ inh: blocks HIV-1 LEDGF/p75-dependent DNA integration; TR-FRET IN-LEDGF/p75 DNA integration, Eu/Cy5; AID 743269; inhibition, % at 3.7 µM; 370,000 tested, 0.64% active;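 active means inhibition above the screen-wide mean plus 3 SD, cut at about 13% in these data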;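 further: signal is the Cy5 over europium emission ratio at 671 and 618 nm; 0% = plate median of compound wells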
SIAE inh: blocks human sialic acid acetylesterase. 370,000 tested, 0.69% active. Q9HAT2. AID 1053197. SIAE FP-Rh probe binding, fluorescence polarization. inhibition, % at 9.66 µM;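 active means inhibition above a cutoff: mean of compounds within the control limits plus 3 SD of those, cut at about 17% in these data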;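 further: 0% = plate median of compound wells and 100% = probe without SIAE protein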
mABHD4 FP: inhibitors of mouse ABHD4 | Q8VD66 | purified mABHD4, FP-Rh probe fluorescence polarization | inhibition, % at 8.92 µM | 370,000 tested, 0.54% active;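 active means inhibition exceeding the mean over every tested compound plus 3 SD, cut at about 30% in these data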;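 further: 0% = plate median of compound wells and 100% = S159A mutant with DMSO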
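Assay system: Wild-type mouse ABHD4 protein | Medium: HEPES pH 7.0 buffer, 150 mM NaCl, 0.01% Pluronic F-127 | Incubation: Enzyme–compound pre-incubation 45 min, then probe 60 min, both 25 °C | Technique: Fluorescence polarization with parallel and perpendicular emission, 525/598 nm | Evaluation: % inhibition of FP-Rh probe binding versus controls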
HTRA1 inh: inhibitors of human serine peptidase HTRA1; recombinant HTRA1, FP-rhodamine activity-based probe, fluorescence polarization; inhibition, % at 5.96 µM; 340,000 tested, 0.5% active; AID 504803; in the data active means inhibition above about 36%;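 further: 0% = enzyme with DMSO and 100% = wells lacking enzyme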
Target sequence (Q92743 whole entry, looked up): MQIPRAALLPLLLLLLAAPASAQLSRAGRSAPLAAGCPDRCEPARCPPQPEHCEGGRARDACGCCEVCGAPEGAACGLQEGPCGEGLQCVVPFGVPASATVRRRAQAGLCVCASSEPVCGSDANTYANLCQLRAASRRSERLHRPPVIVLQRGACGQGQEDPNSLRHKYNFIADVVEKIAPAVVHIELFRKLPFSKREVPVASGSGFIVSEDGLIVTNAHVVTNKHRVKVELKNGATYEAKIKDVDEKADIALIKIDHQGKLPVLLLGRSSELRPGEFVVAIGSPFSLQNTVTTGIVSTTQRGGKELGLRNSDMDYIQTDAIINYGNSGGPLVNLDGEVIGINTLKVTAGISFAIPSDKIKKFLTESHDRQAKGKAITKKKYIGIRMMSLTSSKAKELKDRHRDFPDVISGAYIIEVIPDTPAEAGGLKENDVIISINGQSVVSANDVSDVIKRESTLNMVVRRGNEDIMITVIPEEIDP
TCR CD3 inh: human TCR-CD3 binding inhibition | TAMRA-labeled TCR probe fluorescence, biochemical | inhibition, % at 9.4 µM | 360,000 tested, 0.37% active | AID 651800; in the data active means inhibition above about 19%;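 further: recombinant mutant TCR 2C K166C tagged with TAMRA read by polarization; 0% = receptor in buffer alone and 100% = receptor with positive control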
HTRA1 conf: confirmation of human HTRA1 inhibitors. recombinant HTRA1, FP-rhodamine activity-based probe, fluorescence polarization. AID 540248. inhibition, % at 5.96 µM. shares compounds with HTRA1 inh. 1,600 tested, 66% active;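 active means mean inhibition over three repeats above a set limit taken from the earlier primary screen, cut at about 37% in these data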;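 further: 0% = HTRA1 with DMSO and 100% = wells lacking HTRA1; inhibitors block probe binding so polarization drops and inhibition rises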
The depositor's hits bear a star; . = not tested or not shown. Hits are enriched below; roughly 2.2% of the tested compounds scored in any of these assays.

SMILES	TDP2 inh	LEDGF integ inh	SIAE inh	mABHD4 FP	HTRA1 inh	TCR CD3 inh	HTRA1 conf
O=C1CC(Nc2ccc(N3CCOCC3)cc2)C(=O)N1Cc1ccccc1 (configuration not stated)	15	22*	18*	49*	49*	18	12
Oc1c(I)cc(Cl)c2cccnc12	8	4	17	27	54*	9	87*
CCOc1cc(CNc2ccc(N(C)C)cc2)cc(Br)c1OCC(=O)NC(C)(C)C	-4	-3	-1	-1	0	-5	.
CN1CCN(C(=O)/C(=C\c2cccs2)NC(=O)c2ccccc2)CC1	21	3	-4	-5	-3	1	.
Nc1ccc(Oc2ccc(N)c([N+](=O)[O-])c2)cc1[N+](=O)[O-]	-19	-2	3	3	5	-2	.
COc1ccc2nc(-c3ccccn3)[nH]c2c1	-15	6	-1	-9	33	-13	.
Oc1c(Cl)cc(CN2CCOCC2)c2cccnc12	1	-3	6	6	41*	9	31
Cc1noc(C)c1S(=O)(=O)N(CC(=O)NC(C)c1ccccc1)c1ccc(C(C)C)cc1 (configuration not stated)	4	-1	1	1	-3	0	.
CC(C)N=c1scc(-c2ccco2)n1/N=C/c1ccc(O)c(O)c1	-9	-4	-6	36*	67*	-2	58*
O=c1cc2oc3cc(O)c(O)cc3c(-c3ccccc3O)c-2cc1O	.	.	.	.	60*	.	127*
COc1ccc(S(=O)(=O)N2CCC(C(=O)Nc3ccccc3N3CCCCC3)CC2)cc1OC	-8	0	-1	6	-7	6	.
COc1ccccc1/C=C1\SC(=S)N(CCC(=O)NNC(=O)c2ccccc2O)C1=O	.	.	.	.	39*	.	68*
COc1ccc(NC(=O)c2cc3ccccc3cc2O)cc1	8	-4	15	28	39*	-4	3
Cc1cccc(NC2=Nc3ccccc3N3C2=Nc2c(c(C)nn2-c2ccccc2)C3c2ccc(O)c(O)c2)c1 (configuration not stated)	-16	-7	-17	-9	55*	5	56*
COc1ccc(Sc2nc(-c3ccccn3)ncc2OC)cc1	-3	8	-9	0	62*	-7	54*
Cn1cc(/C=C2/SC(=O)N(CC(=O)Nc3ccc4c(c3)OCO4)C2=O)c2ccccc21	2	0	-7	9	-3	1	.
COCCN1C(=O)[C@H]2C[C@@]13O[C@H](C1CCCCC1)N=C3CC1c3ccccc3C[C@@]12C (some centres not stated)	6	-1	2	4	.	-3	.
CC1Cc2ccccc2N1C(=O)CSc1ccccn1 (configuration not stated)	-1	-6	1	-3	-2	-6	.
O=C(O)c1ccc(Nc2nc3ccccc3nc2NS(=O)(=O)c2cccs2)cc1	-10	1	-6	3	3	7	.
CCC(=C(c1ccc(OC)cc1)c1ccc(OC)cc1)c1cn(CC(O)CN2CCN(C)CC2)c2ccccc12 (configuration not stated)	-17	-1	13	25	37*	-9	39*
CN1C(=O)c2cc(NC(=O)Nc3ccccc3)ccc2OC[C@H]2O[C@@H](CC(=O)Nc3cc(F)ccc3F)CC[C@@H]21	8	2	-3	4	.	.	.
CCCCCC1NC(=O)NC1CCCCCC(=O)O (configuration not stated)	2	-1	-1	3	1	8	.
O=C1CCCC2=C1C(c1ccc(Cl)cc1)C1C(=O)c3ccccc3C1=N2 (configuration not stated)	-3	7	-3	29	38*	5	31
